# Measurements taken from ChEMBL document CHEMBL1144182, “Antimicrobial and cytotoxic arylazoenamines. Part III: antiviral activity of selected classes of arylazoenamines” (Bioorg Med Chem, 2008).
# Activity calls are given as the source filed them. The rule behind the calls is not given here.
# Experiments:
# [1] = Cytotoxicity against mock-infected human MT4 cells assessed as reduction in cell viability after 96 hrs by MTT assay; assay type: cell-based
# Procedure, shortened: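 Exponentially growing MT-4 cells seeded at 1 × 10^5 cells/mL in RPMI-1640 with 10% FCS, penicillin and streptomycin, with or without serial compound dilutions. Incubated at 37 °C, 5% CO2; viability read by MTT after 96 h. CC50 is the concentration reducing mock-infected cell viability by 50%.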
# [2] = Cytotoxicity against mock-infected MDBK cells assessed as reduction in cell viability after 96 hrs by MTT assay; assay type: cell-based, Bos taurus; conditions: cattle
# Procedure, shortened: (§1)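 Cytotoxicity run in parallel with the antiviral assays. MDBK seeded at 6 × 10^5 and BHK at 1 × 10^6 cells/mL in maintenance medium with or without serial compound dilutions. Incubated 48–96 h at 37 °C, 5% CO2, then viability read by MTT. CC50 is the concentration reducing mock-infected cell viability by 50%.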
# [3] = system: Bovine viral diarrhea virus 1; assay: Antiviral activity against BVDV infected in MDBK cells assessed as protection against virus-induced cytopathogenicity after 4 days by MTT assay; assay type: functional, organism-based; conditions: Bovine viral diarrhea virus isolates and strains, 96 h
# Procedure, shortened: (§2)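 MDBK (BVDV) or BHK-21 (YFV) cells were seeded at 3 × 10^4 or 5 × 10^4 cells/well respectively and grown overnight to confluent monolayers at 37 °C in 5% CO2. Monolayers were infected at m.o.i. 0.01 in serum-free medium. After 1 h, MEM Earle's with 1% FCS was added, with or without serial compound dilutions. After 3–4 days at 37 °C, viability was read by MTT. EC50 was taken as 50% protection from virus-induced cytopathogenicity.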
# [4] = Cytotoxicity against mock-infected BHK cells assessed as reduction in cell viability after 96 hrs by MTT assay; assay type: cell-based, Mesocricetus auratus; conditions: hamster; procedure, shortened: as §1
# [5] = system: Yellow fever virus; assay: Antiviral activity against YFV infected in BHK21 cells assessed as protection against virus-induced cytopathogenicity after 4 days by MTT assay; assay type: functional, organism-based; conditions: BHK-21, 96 h; procedure, shortened: as §2
# [6] = Cytotoxicity against mock-infected african green monkey Vero76 cells assessed as reduction in cell viability after 96 hrs by MTT assay; assay type: cell-based, Vero; conditions: chlorocebus sabaeus
# [7] = system: Coxsackievirus B2; assay: Antiviral activity against CVB2 infected in Vero76 cells assessed as reduction in virus plaque formation after 4 days by MTT assay; assay type: functional, organism-based; conditions: Enterovirus B, Vero 76, 96 h
# [8] = system: Respiratory syncytial virus; assay: Antiviral activity against RSV infected in Vero76 cells assessed as reduction in virus plaque formation after 4 days by MTT assay; assay type: functional, organism-based; conditions: human respiratory syncytial virus, Vero 76, 96 h
# [9] = system: Poliovirus 1; assay: Antiviral activity against Sb1 virus infected in Vero76 cells assessed as reduction in virus plaque formation after 4 days by MTT assay; assay type: functional, organism-based; conditions: Enterovirus C, Sabin, Vero 76, 96 h
# [10] = system: Human immunodeficiency virus 1; assay: Antiviral activity against HIV1 infected in MT4 cells assessed as virus-induced cytopathogenicity after 4 days; assay type: functional, organism-based
# [11] = system: Vaccinia virus; assay: Antiviral activity against VV infected in Vero76 cells assessed as reduction in virus plaque formation after 4 days by MTT assay; assay type: functional, organism-based; conditions: Orthopoxvirus vaccinia; Vero 76
# [12] = system: Vesicular stomatitis virus; assay: Antiviral activity against VSV infected in Vero76 cells assessed as reduction in virus plaque formation after 4 days by MTT assay; assay type: functional, organism-based; conditions: Vero 76
SMILES,CC50 at 96 h [1] [µM],CC50 at 96 h [2] [µM],EC50 [3] [µM],CC50 at 96 h [4] [µM],EC50 [5] [µM],CC50 at 96 h [6] [µM],EC50 [7] [µM],EC50 [8] [µM],EC50 [9] [µM],Activity [10],Activity [11],Activity [12]
CN1/C(=C\N=N\c2ccccc2)C(C)(C)c2ccccc21.[O-][Cl+3]([O-])([O-])O,30,20,> 20,47,> 47,73,> 73,> 73,> 73,inactive,inactive,inactive
c1ccc2c(N=NC3=C4CCCN4CCC3)nncc2c1,52,> 100,> 100,> 100,> 100,> 100,> 100,7,> 100,inactive,inactive,inactive
CC(=O)c1ccc(N2CCN(/C=C/N=N/c3ccccc3)CC2)cc1,21,8,> 8,49,> 49,11,> 11,0.9,> 11,inactive,inactive,inactive
Fc1ccc(/N=N\C2=C3CCCCN3CCC2)cc1C(F)(F)F,3,> 100,> 100,60,> 60,> 100,45,> 100,> 100,inactive,inactive,inactive
FC(F)(F)c1cc(/N=N/C=C2\CCCN2Cc2ccccc2)ccc1Cl,20,14,> 14,22,> 22,80,30,> 80,> 80,inactive,inactive,inactive
O=[N+]([O-])c1ccc(N2CCN(/C=C/N=N/c3ccccc3)CC2)cc1,41,20,> 20,48,12,45,14,13,> 45,inactive,inactive,inactive
Clc1ccccc1/N=N\C1=C2CCCCN2CCC1,78,> 100,> 100,93,> 93,> 100,32,60,> 100,inactive,inactive,inactive
Clc1ccc(/N=N/C=C2\CCCN2Cc2ccccc2)cc1,17,18,> 18,20,> 20,70,23,> 70,> 70,inactive,inactive,inactive
Clc1ccccc1N1CCN(/C=C/N=N/c2ccccc2)CC1,16,13,> 13,69,> 69,14,5,5,> 14,inactive,inactive,inactive
FC(F)(F)c1cccc(N2CCN(/C=C/N=N/c3ccccc3)CC2)c1,30,9,> 9,43,9,11,> 11,4,> 11,inactive,inactive,inactive
